For data set [1], the system named is Cynomolgus monkey. As to the kind of experiment: Antialzheimer activity in cynomolgus monkey assessed as effect on amyloid beta 40 level in plasma at 10 mg/kg, po at 5 hrs. To be noted: Macaca fascicularis. Further details: dose 10 mg/kg. The format is functional, organism-based.
Data set [2] has as its system CHO. As to the kind of experiment: Modulation of gamma-secretase in CHO cells overexpressing APP V717 mutant assessed as effect on amyloid beta40 level after 17 hrs by ELISA. The format is cell-based. Conditions: Cricetulus griseus. Summed up: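 CHO cells overexpressing APP V717F; Aβ42, Aβ40 and Aβ38 quantified together in each well by multiplex Aβ ELISA. EC50 is the mean of at least two determinations.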

Data set [3] concerns Mus musculus. As to the kind of experiment: Antialzheimer activity in CF1 mouse assessed as effect on amyloid beta 40 level in brain at 10 mg/kg, po. The format is functional, organism-based. Further details: dose 10 mg/kg. Summed up: (§1)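 Wild-type CF-1 mice received a single oral dose as a solution in ethanol:propylene glycol:10% solutol (1:1:8). Animals were sacrificed 4 h after dosing. Brain and plasma were collected for drug concentration and Aβ levels. Aβ change was expressed relative to vehicle-treated controls.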

Data set [4] concerns Mus musculus. As to the kind of experiment: Antialzheimer activity in CF1 mouse assessed as increase in amyloid beta 38 level in brain at 10 mg/kg, po. Further details: dose 10 mg/kg. In kind it is functional, organism-based. Summed up:
as §1

Data set [5] deals with Rattus norvegicus. As to the kind of experiment: Antialzheimer activity in Fischer rat assessed as effect on amyloid beta 40 level in brain at 10 mg/kg, po after 4 hrs. The format is functional, organism-based. The arrangement: dose 10 mg/kg.
The target in data set [6] is Neurogenic locus notch homolog protein 1 (Homo sapiens) (UniProt P46531). As to the kind of experiment: Inhibition of NICD-mediated HES1 protein expression in human H4 cells at 10 uM after 24 hrs by Western blot analysis. In kind it is cell-based. Background: Immunoblotting shows a protein as a band on a membrane.
Data set [7] deals with Cynomolgus monkey. As to the kind of experiment: Antialzheimer activity in cynomolgus monkey assessed as increase in amyloid beta 38 level in plasma at 10 mg/kg, po at 5 hrs. Further details: dose 10 mg/kg. The format is functional, organism-based. Conditions: Macaca fascicularis.
Data set [8] deals with Rattus norvegicus. Briefly: Antialzheimer activity in Fischer rat assessed as increase in amyloid beta 38 level in brain at 10 mg/kg, po after 4 hrs. The format is functional, organism-based. The arrangement: dose 10 mg/kg.
The nature of data set [9]: Oral bioavailability in dog at 10 mg/kg. To be noted: in vivo. In kind it is ADME, organism-based, Canis lupus familiaris. Summed up: (§2)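 Single dose to rats, dogs and cynomolgus monkeys. IV at 1 mg/kg in EtOH:PEG400:water (10:40:50), 1 mL/kg. Oral at 10 mg/kg as crystalline HCl salt suspension in 0.5% CMC, 0.2% Tween80, 5 mL/kg. Plasma sampled over 0–24 h. Values are mean ± SD, n = 3.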

Data set [10] can be described thus: AUC (0 to 24 hrs) in dog at 1 mg/kg, iv. In kind it is ADME, organism-based, Canis lupus familiaris. The arrangement: time < 24 hr, dose 1 mg/kg, route intravenous. To be noted: plasma. Put shortly:
(§3)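 Single-dose PK in rats, dogs and cynomolgus monkeys. The compound was given iv at 1 mg/kg in EtOH:PEG400:water (10:40:50) at 1 mL/kg. […] Values are mean ± SD, n = 3.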

A short description of data set [11]: Oral bioavailability in cynomolgus monkey at 10 mg/kg. The format is ADME, organism-based, Macaca fascicularis. Conditions: in vivo. Put shortly:
as §2

The nature of data set [12]: Volume of distribution at steady state in rat at 1 mg/kg, iv. In kind it is ADME, organism-based. The arrangement: dose 1 mg/kg, route intravenous. To be noted: in vivo, read-out: Vdss. Summed up:
as §2

A short description of data set [13]: AUC (0 to 24 hrs) in cynomolgus monkey at 10 mg/kg, po. The format is ADME, organism-based, Macaca fascicularis. Further details: time < 24 hr, dose 10 mg/kg, route oral. To be noted: plasma.
A short description of data set [14]: AUC (0 to 24 hrs) in cynomolgus monkey at 1 mg/kg, iv. The arrangement: time < 24 hr, dose 1 mg/kg, route intravenous. In kind it is ADME, organism-based, Macaca fascicularis. Conditions: plasma. Summed up:
as §3

The nature of data set [15]: Volume of distribution at steady state in cynomolgus monkey at 1 mg/kg, iv. In kind it is ADME, organism-based, Macaca fascicularis. The arrangement: dose 1 mg/kg, route intravenous. To be noted: in vivo, read-out: Vdss. Put shortly:
as §2

Data set [16] is described as follows: AUC (0 to 24 hrs) in dog at 10 mg/kg, po. Further details: time < 24 hr, dose 10 mg/kg, route oral. In kind it is ADME, organism-based, Canis lupus familiaris. Conditions: plasma.
Data set [17] in a line: Tmax in rat at 10 mg/kg, po. To be noted: in vivo. The arrangement: dose 10 mg/kg, route oral. The format is ADME, organism-based. Put shortly: as §2
A short description of data set [18]: Half life in dog at 10 mg/kg, po. The format is ADME, organism-based, Canis lupus familiaris. The arrangement: dose 10 mg/kg, route oral. Conditions: in vivo. Summed up: (§4)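 Single oral dose of 10 mg/kg given to rats, dogs or cynomolgus monkeys. The crystalline HCl salt was suspended in 0.5% CMC with 0.2% Tween80 and dosed at 5 mL/kg. […] Parameters are reported as mean ± SD, n = 3.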

Data set [19] is described as follows: Half life in rat at 10 mg/kg, po. In kind it is ADME, organism-based. The arrangement: dose 10 mg/kg, route oral. Conditions: in vivo. Summed up: as §4
Data set [20] is described as follows: AUC (0 to 24 hrs) in rat at 1 mg/kg, iv. In kind it is ADME, organism-based. The arrangement: time < 24 hr, dose 1 mg/kg, route intravenous. Conditions: plasma. Put shortly: as §3
The nature of data set [21]: Tmax in cynomolgus monkey at 10 mg/kg, po. The format is ADME, organism-based, Macaca fascicularis. Further details: dose 10 mg/kg, route oral. To be noted: in vivo. Put shortly: as §2
Data set [22] is described as follows: Cmax in cynomolgus monkey at 10 mg/kg, po. In kind it is ADME, organism-based, Macaca fascicularis. To be noted: in vivo. Further details: dose 10 mg/kg, route oral. Put shortly:
as §4

The nature of data set [23]: Plasma clearance in cynomolgus monkey at 1 mg/kg, iv. The format is ADME, organism-based, Macaca fascicularis. The arrangement: dose 1 mg/kg, route intravenous. Summed up: as §2
The nature of data set [24]: Half life in cynomolgus monkey at 1 mg/kg, iv. The arrangement: dose 1 mg/kg, route intravenous. The format is ADME, organism-based, Macaca fascicularis. To be noted: in vivo. Put shortly:
as §3

The nature of data set [25]: Plasma clearance in rat at 1 mg/kg, iv. Further details: dose 1 mg/kg, route intravenous. In kind it is ADME, organism-based. Summed up:
as §2

A short description of data set [26]: Volume of distribution at steady state in dog at 1 mg/kg, iv. In kind it is ADME, organism-based, Canis lupus familiaris. Further details: dose 1 mg/kg, route intravenous. Conditions: in vivo, read-out: Vdss. Put shortly: as §2
Data set [27] can be described thus: Half life in dog at 1 mg/kg, iv. In kind it is ADME, organism-based, Canis lupus familiaris. The arrangement: dose 1 mg/kg, route intravenous. Conditions: in vivo. Summed up:
as §3

Data set [28] is described as follows: Cmax in rat at 10 mg/kg, po. Conditions: in vivo. In kind it is ADME, organism-based. Further details: dose 10 mg/kg, route oral. Summed up:
as §4

Data set [29] in a line: Half life in cynomolgus monkey at 10 mg/kg, po. The format is ADME, organism-based, Macaca fascicularis. Further details: dose 10 mg/kg, route oral. To be noted: in vivo. Put shortly:
as §4

A short description of data set [30]: Oral bioavailability in rat at 10 mg/kg. In kind it is ADME, organism-based. Conditions: in vivo. Summed up: as §2
Data set [31] in a line: Cmax in dog at 10 mg/kg, po. The arrangement: dose 10 mg/kg, route oral. To be noted: in vivo. The format is ADME, organism-based, Canis lupus familiaris. Summed up:
as §4

A short description of data set [32]: Thermodynamic solubility of the compound. The format is physicochemical. To be noted: read-out: Therm_solubility. Put shortly:
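Thermodynamic solubility measured on the crystalline HCl salt.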

Data set [33] in a line: Half life in rat at 1 mg/kg, iv. In kind it is ADME, organism-based. The arrangement: dose 1 mg/kg, route intravenous. To be noted: in vivo. Put shortly: as §3
Data set [34] can be described thus: AUC (0 to 24 hrs) in rat at 10 mg/kg, po. To be noted: plasma. In kind it is ADME, organism-based. Further details: time < 24 hr, dose 10 mg/kg, route oral.
A short description of data set [35]: Tmax in dog at 10 mg/kg, po. In kind it is ADME, organism-based, Canis lupus familiaris. The arrangement: dose 10 mg/kg, route oral. To be noted: in vivo. Summed up: as §2
Data set [36] can be described thus: Plasma clearance in dog at 1 mg/kg, iv. Further details: dose 1 mg/kg, route intravenous. In kind it is ADME, organism-based, Canis lupus familiaris. Summed up:
as §2

Activity calls are given as the source filed them. No cut-off for these calls is given here.

One may read the AUC(0-t) as the area under the concentration-time curve up to a stated or last time point. By Tmax is commonly meant the time from dosing to the highest level. Usually half-life stands for how long it takes for the measured level to halve. By Cmax is commonly meant the highest concentration seen after dosing. A word on the clearance: it is the volume of plasma or blood freed of the substance per unit of time.

Chain of Neurogenic locus notch homolog protein 1 (Homo sapiens) (P46531 whole entry): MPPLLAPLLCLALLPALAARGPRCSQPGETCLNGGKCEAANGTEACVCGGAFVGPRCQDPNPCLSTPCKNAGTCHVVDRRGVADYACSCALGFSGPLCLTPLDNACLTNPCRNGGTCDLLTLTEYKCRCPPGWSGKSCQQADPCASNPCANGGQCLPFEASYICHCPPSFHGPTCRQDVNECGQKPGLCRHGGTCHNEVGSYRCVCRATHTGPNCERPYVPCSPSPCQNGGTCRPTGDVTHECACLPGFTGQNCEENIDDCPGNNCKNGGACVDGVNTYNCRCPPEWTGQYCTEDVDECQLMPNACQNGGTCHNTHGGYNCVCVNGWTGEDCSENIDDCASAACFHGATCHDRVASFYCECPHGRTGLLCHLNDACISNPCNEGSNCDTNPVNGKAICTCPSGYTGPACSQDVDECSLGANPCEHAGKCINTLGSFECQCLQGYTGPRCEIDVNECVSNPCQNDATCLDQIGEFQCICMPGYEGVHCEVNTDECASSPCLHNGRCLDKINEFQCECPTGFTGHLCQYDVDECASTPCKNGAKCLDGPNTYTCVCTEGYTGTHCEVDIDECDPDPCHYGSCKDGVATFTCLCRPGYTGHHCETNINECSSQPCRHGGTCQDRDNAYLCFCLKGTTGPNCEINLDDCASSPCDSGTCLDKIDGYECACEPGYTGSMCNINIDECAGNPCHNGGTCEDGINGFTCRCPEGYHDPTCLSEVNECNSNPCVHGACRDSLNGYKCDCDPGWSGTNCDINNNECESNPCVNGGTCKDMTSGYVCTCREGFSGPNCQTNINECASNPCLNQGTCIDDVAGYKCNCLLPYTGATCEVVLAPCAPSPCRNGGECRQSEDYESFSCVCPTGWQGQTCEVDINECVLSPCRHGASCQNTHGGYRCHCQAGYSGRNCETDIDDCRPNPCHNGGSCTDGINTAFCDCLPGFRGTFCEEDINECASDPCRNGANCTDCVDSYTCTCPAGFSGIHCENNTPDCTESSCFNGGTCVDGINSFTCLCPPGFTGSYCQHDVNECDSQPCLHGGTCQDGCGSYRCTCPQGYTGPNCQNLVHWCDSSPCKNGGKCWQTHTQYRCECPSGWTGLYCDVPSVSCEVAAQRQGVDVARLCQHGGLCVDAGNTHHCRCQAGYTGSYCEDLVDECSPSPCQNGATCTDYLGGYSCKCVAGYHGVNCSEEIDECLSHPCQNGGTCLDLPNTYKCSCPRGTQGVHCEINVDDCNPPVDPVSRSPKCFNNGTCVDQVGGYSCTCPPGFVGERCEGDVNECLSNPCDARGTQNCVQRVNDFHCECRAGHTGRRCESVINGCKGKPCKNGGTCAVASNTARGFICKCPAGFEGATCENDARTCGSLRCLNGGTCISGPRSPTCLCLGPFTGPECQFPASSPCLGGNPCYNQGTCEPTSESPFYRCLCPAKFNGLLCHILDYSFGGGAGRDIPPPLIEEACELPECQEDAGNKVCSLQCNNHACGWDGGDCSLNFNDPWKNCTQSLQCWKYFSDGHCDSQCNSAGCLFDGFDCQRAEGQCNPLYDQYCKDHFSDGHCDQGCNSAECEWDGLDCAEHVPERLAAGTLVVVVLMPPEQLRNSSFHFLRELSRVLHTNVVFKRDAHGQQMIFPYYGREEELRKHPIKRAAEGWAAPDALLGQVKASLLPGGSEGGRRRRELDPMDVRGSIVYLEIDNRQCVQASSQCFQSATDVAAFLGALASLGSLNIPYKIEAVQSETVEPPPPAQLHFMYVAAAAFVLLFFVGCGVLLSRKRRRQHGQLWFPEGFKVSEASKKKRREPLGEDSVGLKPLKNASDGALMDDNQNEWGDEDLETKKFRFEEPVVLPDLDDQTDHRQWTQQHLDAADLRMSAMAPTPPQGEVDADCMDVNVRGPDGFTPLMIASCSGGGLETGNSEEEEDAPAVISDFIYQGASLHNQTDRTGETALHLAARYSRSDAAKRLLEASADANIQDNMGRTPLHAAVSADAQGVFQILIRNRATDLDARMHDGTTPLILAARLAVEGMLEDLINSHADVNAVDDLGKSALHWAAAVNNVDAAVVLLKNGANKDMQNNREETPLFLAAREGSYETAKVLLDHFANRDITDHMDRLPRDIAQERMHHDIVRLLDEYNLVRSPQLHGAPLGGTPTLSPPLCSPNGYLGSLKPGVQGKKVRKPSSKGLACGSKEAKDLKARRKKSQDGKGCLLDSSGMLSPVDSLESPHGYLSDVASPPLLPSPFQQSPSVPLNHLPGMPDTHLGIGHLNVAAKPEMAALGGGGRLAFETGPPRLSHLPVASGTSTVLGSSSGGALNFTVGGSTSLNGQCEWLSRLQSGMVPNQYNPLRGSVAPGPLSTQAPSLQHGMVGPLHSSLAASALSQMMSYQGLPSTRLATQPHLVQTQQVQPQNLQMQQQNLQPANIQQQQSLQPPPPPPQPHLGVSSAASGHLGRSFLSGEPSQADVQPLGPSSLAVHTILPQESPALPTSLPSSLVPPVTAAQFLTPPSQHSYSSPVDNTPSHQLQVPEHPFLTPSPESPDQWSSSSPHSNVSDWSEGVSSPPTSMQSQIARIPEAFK

As for `CC1CCN([C@H](c2ccc(F)cc2)c2ccc([C@@H](C)C(=O)O)cc2-c2ccc(C(F)(F)F)cc2)CC1`, the outcome in data set [1], in data set [2], in [3] and in data set [5] was inactive. Moreover, the result in [4], in data set [7] and in [8] was Active. The inhibition entry in data set [6] is “inactive”.

For `CC1CCN([C@H](c2ccc(F)cc2)c2ccc([C@@H](C)C(=O)O)cc2-c2ccc(C(F)(F)F)cc2)CC1.Cl`, the bioavailability in data set [9] came out at 44%; in data set [11], 106%; in [30], 47%. The AUC(0-t) at 24 h in data set [10] was 1200 ng·h/mL; in data set [13], 48000 ng·h/mL; in [14] it was 4700 ng·h/mL; in data set [16], 5200 ng·h/mL; in [20], 10400 ng·h/mL; in data set [34], 49700 ng·h/mL. In addition, the Vd was 0.8 L/kg in [12], 1.7 L/kg in data set [15] and 0.9 L/kg in data set [26]. The time of peak concentration (Tmax) in [17] came out at 1.7 h; in data set [21] it was 2 h; in data set [35], 1.3 h. Moreover, the half-life was 2.3 h in data set [18]; 6.6 h in data set [19]; 11.2 h in data set [24]; 1.3 h in data set [27]; 25 h in data set [29]; 7.2 h in data set [33]. In addition, the results for the highest concentration (Cmax) in [22], in [28] and in [31] were 5900 ng/mL, 6000 ng/mL and 1400 ng/mL, respectively. Also, the clearance was 3.7 mL/min/kg in [23], 1.5 mL/min/kg in data set [25] and 14 mL/min/kg in data set [36]. Further, the solubility thermodynamic in data set [32] was 20 µg/mL.
